Measurements from ChEMBL document CHEMBL1833899, “Targeting hypoxic tumor cell viability with carbohydrate-based carbonic anhydrase IX and XII inhibitors” (J Med Chem, 2011).
Active and inactive are the calls of the source. The calls are words filed in the database; no cut-off is given here.

Key:
Carbonic anhydrase 9 [1] = target: T1, Carbonic anhydrase 9 (Homo sapiens, UniProt Q16790)
[2] = Cytotoxicity against CA9-deficient chinese hamster PS120 cells assessed as cell viability at 30 uM and pH 7.5 after 24 hrs by giemsa staining; format: cell-based, Cricetulus griseus; conditions: ps120, pH 7.5, 24 h
Procedure, shortened: (§1)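 PS120-pev fibroblasts (CCL39-derived, no CA IX) attached, then held 24 h in HCO3−-free DMEM with 30 mM HEPES at pHo 7.5, 10% dialyzed serum, 0.1 mM hypoxanthine and 0.1 mM uridine triphosphate, in CO2/HCO3−-free atmosphere, with compound or DMSO. Then returned to regular medium under 5% CO2 for 7 days; Giemsa staining; scored viable or not viable.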

[3] = Cytotoxicity against CA9-deficient chinese hamster PS120 cells assessed as cell viability at 60 uM and pH 7.5 after 24 hrs by giemsa staining; format: cell-based, Cricetulus griseus; conditions: ps120, pH 7.5, 24 h
Procedure, shortened: as §1

[4] = Cytotoxicity against CA9-deficient chinese hamster PS120 cells assessed as cell viability at 100 uM and pH 7.5 after 24 hrs by giemsa staining; format: cell-based, Cricetulus griseus; conditions: ps120, pH 7.5, 24 h
Procedure, shortened: as §1

[5] = Cytotoxicity against CA9-deficient chinese hamster PS120 cells assessed as cell viability at 300 uM and pH 7.5 after 24 hrs by giemsa staining; format: cell-based, Cricetulus griseus; conditions: ps120, pH 7.5, 24 h
Procedure, shortened: as §1

LS174T [6] = test: Reduction in CA9 mRNA level in human LS 174T cells expressing shca9 and tetracyclin repressor under normoxia condition at 60 uM after 48 hrs by Western blot analysis; format: functional, cell-based
LS174T [7] = test: Reduction in CA9 protein level in human LS 174T cells expressing shca9 and tetracyclin repressor under normoxia condition at 60 uM after 48 hrs by Western blot analysis; format: functional, cell-based
Procedure, shortened: (§2)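 Stable LS-shca9/ctl cells kept without Tet for 4 days, then placed in normoxia (21% O2) or hypoxia (1% O2) for 48 h with or without 60 µM compound. Whole-cell SDS lysates (40 µg protein) run on 7.5% SDS-PAGE and immunoblotted with M75 anti-CA IX; Hsp90 as loading control; HRP secondary with ECL detection.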

LS174T [8] = test: Reduction in CA9 mRNA level in human LS 174T cells expressing shca9 and tetracyclin repressor under hypoxia condition at 60 uM after 48 hrs by Western blot analysis; format: functional, cell-based
LS174T [9] = test: Reduction in CA9 level in human LS 174T cells expressing shca9 and tetracyclin repressor under hypoxia condition at 60 uM after 48 hrs by Western blot analysis; format: functional, cell-based
Procedure, shortened: as §2

[10] = Antiproliferative activity against human LS 174T cells expressing shca9 under hypoxia condition at 60 uM after 3 days by cell counting technique relative to control; format: functional, LS174T
Procedure, shortened: (§3)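 LS174Tr colon carcinoma cells carrying Tet-inducible ca9 shRNA plus nontarget (ctl) or constitutive ca12 shRNA. Tet (1 µg/ml) added 4 days before assay for ca12-silenced cells. 6 x 10^4 cells seeded; 24 h later moved to hypoxia (1% O2) with or without inhibitor (DMSO control). Cells detached and Coulter-counted every 24 h for 3 days; proliferation index = daily count / count at 24 h post-seeding.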

[11] = Antiproliferative activity against ca9/ca12 double silenced human LS 174T cells under hypoxia assessed as decrease in cell proliferation at 60 uM after 3 days by cell counting technique relative to control; format: functional, LS174T; set-up: scale not given: the % may be the effect or the level left
Procedure, shortened: as §3

Carbonic anhydrase 9 [12] = target: T1, Carbonic anhydrase 9; conditions: PS120, at 60 µM

Row | Compound | Ki (Carbonic anhydrase 9 [1]) [nM] | Activity [2] | Activity [3] | Activity [4] | Activity [5] | also measured
1 | NS(=O)(=O)c1ccc(-n2cc(CS(=O)(=O)[C@@H]3O[C@H](CO)[C@@H](O)[C@H](O)[C@H]3O)nn2)cc1 |  | Non-toxic | Non-toxic | Non-toxic | Non-toxic | 
2 | NS(=O)(=O)c1ccc(-n2cc(CS[C@@H]3O[C@H](CO)[C@@H](O)[C@H](O)[C@H]3O)nn2)cc1 |  | Non-toxic | Non-toxic | Non-toxic | Non-toxic | 
3 | CC(=O)OC[C@H]1O[C@@H](S(=O)(=O)Cc2cn(-c3ccc(S(N)(=O)=O)cc3)nn2)[C@H](OC(C)=O)[C@@H](OC(C)=O)[C@@H]1OC(C)=O |  | Non-toxic | Non-toxic | Non-toxic | Non-toxic | 
4 | CC(=O)Nc1nnc(S(N)(=O)=O)s1 [ACETAZOLAMIDE] |  | Non-toxic | Non-toxic | Non-toxic | Toxic | 
5 | CC(=O)OC[C@H]1O[C@@H](S(=O)(=O)Cc2nnn(-c3ccc(S(N)(=O)=O)cc3)c2I)[C@H](OC(C)=O)[C@@H](OC(C)=O)[C@H]1OC(C)=O | 97 |  |  |  |  | 
6 | CC(=O)OC[C@H]1O[C@@H](SCc2cn(-c3ccc(S(N)(=O)=O)cc3)nn2)[C@H](OC(C)=O)[C@@H](OC(C)=O)[C@@H]1OC(C)=O |  | Non-toxic | Non-toxic | Non-toxic |  | 
7 | NS(=O)(=O)c1ccc(-n2nnc(CS[C@@H]3O[C@H](CO)[C@H](O)[C@H](O)[C@H]3O)c2I)cc1 | 7.3 |  |  |  |  | 
8 | CC(=O)OC[C@H]1O[C@@H](S(=O)(=O)Cc2nnn(-c3ccc(S(N)(=O)=O)cc3)c2I)[C@H](OC(C)=O)[C@@H](OC(C)=O)[C@@H]1OC(C)=O | 71 | Non-toxic | Toxic | Toxic | Toxic | 
9 | CC(=O)OC[C@H]1O[C@@H](SCc2nnn(-c3ccc(S(N)(=O)=O)cc3)c2C#CCO)[C@H](OC(C)=O)[C@@H](OC(C)=O)[C@H]1OC(C)=O | 91 |  |  |  |  | 

Continued, in another order:

Row | Ki (Carbonic anhydrase 9 [1]) [nM] | Compound | Activity [2] | Activity [3] | Activity [4] | Activity [5] | also measured
10 | 99.6 | CC(=O)OC[C@H]1O[C@@H](S(=O)(=O)Cc2nnn(-c3ccc(S(N)(=O)=O)cc3)c2I)[C@H](OC(C)=O)[C@@H](OC(C)=O)[C@@H]1O[C@H]1O[C@H](COC(C)=O)[C@@H](OC(C)=O)[C@H](OC(C)=O)[C@H]1OC(C)=O |  |  |  |  | 
11 | 6.2 | CC(=O)OC[C@H]1O[C@@H](SCc2nnn(-c3ccc(S(N)(=O)=O)cc3)c2I)[C@H](OC(C)=O)[C@@H](OC(C)=O)[C@@H]1OC(C)=O | Non-toxic | Non-toxic | Toxic | Toxic | Activity (LS174T [6]): Active; Activity (LS174T [7]): Active; Activity (LS174T [8]): Active; Activity (LS174T [9]): Active; Activity [10]: 60%; Activity [11]: 16%; inhibition (Carbonic anhydrase 9 [12]): Active
12 | 89 | NS(=O)(=O)c1ccc(-n2nnc(CS(=O)(=O)[C@@H]3O[C@H](CO)[C@H](O)[C@H](O)[C@H]3O)c2I)cc1 |  |  |  |  | 
13 | 61 | NS(=O)(=O)c1ccc(-n2nnc(CS(=O)(=O)[C@@H]3O[C@H](CO)[C@@H](O)[C@H](O)[C@H]3O)c2I)cc1 | Non-toxic | Non-toxic | Non-toxic | Toxic | 
14 | 6.5 | NS(=O)(=O)c1ccc(-n2nnc(CS[C@@H]3O[C@H](CO)[C@@H](O)[C@H](O)[C@H]3O)c2I)cc1 | Non-toxic | Non-toxic | Non-toxic | Non-toxic | 
15 | 68 | NS(=O)(=O)c1ccc(-n2nnc(CS(=O)(=O)[C@@H]3O[C@H](CO)[C@@H](O[C@H]4O[C@H](CO)[C@@H](O)[C@H](O)[C@H]4O)[C@H](O)[C@H]3O)c2I)cc1 |  |  |  |  | 
16 | 61.9 | CC(=O)OC[C@H]1O[C@@H](S(=O)(=O)Cc2cn(-c3ccc(S(N)(=O)=O)cc3)nn2)[C@H](OC(C)=O)[C@@H](OC(C)=O)[C@@H]1O[C@H]1O[C@H](COC(C)=O)[C@@H](OC(C)=O)[C@H](OC(C)=O)[C@H]1OC(C)=O |  |  |  |  | 
17 | 95 | CC(=O)OC[C@H]1O[C@@H](SCc2nnn(-c3ccc(S(N)(=O)=O)cc3)c2I)[C@H](OC(C)=O)[C@@H](OC(C)=O)[C@H]1OC(C)=O |  |  |  |  | 
18 | 71.2 | NS(=O)(=O)c1ccc(-n2cc(CS(=O)(=O)[C@@H]3O[C@H](CO)[C@@H](O[C@H]4O[C@H](CO)[C@@H](O)[C@H](O)[C@H]4O)[C@H](O)[C@H]3O)nn2)cc1 |  |  |  |  | 
